Data set [1] in a line: Toxicity in BALB/c mouse infected with Trypanosoma cruzi MHOM/Pe/2011/Arequipa;DTU 5 bloodstream trypomastigotes assessed as decrease in serum aspartate aminotransferase level in acute phase at 20 mg/kg/day, po administered for 5 consecutive days starting from day 8 post infection and measured at day 14 post infection by biochemical analysis relative to control. Format: organism-based. Set-up: scale not given: the % may be the effect or the level left. The conditions noted are these: in vivo.

The nature of data set [2]: Toxicity in BALB/c mouse infected with Trypanosoma cruzi MHOM/Pe/2011/Arequipa;DTU 5 bloodstream trypomastigote assessed as increase in serum alanine aminotransferase level in acute phase at 20 mg/kg/day, po administered for 5 consecutive days starting from day 8 post infection and measured on day 100 post infection by biochemical analysis relative to control. The data set is classed as organism-based. The conditions noted are these: in vivo.

Data set [3] is described as follows: Toxicity in BALB/c mouse infected with Trypanosoma cruzi MHOM/Pe/2011/Arequipa;DTU 5 bloodstream trypomastigote assessed as change in serum uric acid level in chronic phase at 20 mg/kg/day, po administered for 5 consecutive days starting from day 70 post infection and measured at day 76 post infection relative to control. The data set is classed as organism-based. Particulars: in vivo.

Data set [4] can be described thus: Toxicity in BALB/c mouse infected with Trypanosoma cruzi MHOM/Pe/2011/Arequipa;DTU 5 bloodstream trypomastigote assessed as decrease in serum aspartate aminotransferase level in chronic phase at 20 mg/kg/day, po administered for 5 consecutive days starting from day 70 post infection measured on day 100 post infection relative to control. The conditions noted are these: in vivo. Format: organism-based. Also noted: scale not given: the % may be the effect or the level left.

Data set [5] in a line: Mutagenecity against Salmonella typhimurium TA97a assessed as number of colonies at 66.7 ug/plate in absence of Sprague-Dawley rat S9 […] measured after 48 hrs by Ames test ( Rvb = 37 +/- 6.5). The data set is classed as toxicity. The conditions noted are these: salmonella enterica subsp. enterica serovar typhimurium, s9, 48 h.
Data set [6] can be described thus: Mutagenecity against Salmonella typhimurium TA98 assessed as number of colonies at 22.2 ug/plate in absence of Sprague-Dawley rat S9 measured after 48 hrs by Ames test (reference value: 3 +/- 2.6). The data set is classed as toxicity. The conditions noted are these: salmonella enterica subsp. enterica serovar typhimurium, s9, 48 h.
Data set [7] can be described thus: Mutagenecity against Salmonella typhimurium TA98 assessed as number of colonies at 66.7 ug/plate in absence of Sprague-Dawley rat S9 measured after 48 hrs by Ames test (reference value: 3 +/- 2.6). Format: toxicity. Particulars: salmonella enterica subsp. enterica serovar typhimurium, s9, 48 h. (The Ames test uses bacterial strains that need an amino acid and regain growth without it when mutated back.)

Data set [8] is described as follows: Mutagenecity against Salmonella typhimurium TA98 assessed as number of colonies at 66.7 ug/plate in presence of Sprague-Dawley rat S9 measured after 48 hrs by Ames test (reference value: 4 +/- 2). The data set is classed as toxicity, subcellular. The conditions noted are these: salmonella enterica subsp. enterica serovar typhimurium, s9, 48 h.
The nature of data set [9]: Mutagenecity against Salmonella typhimurium TA 100 assessed as number of colonies at 66.7 ug/plate in absence of Sprague-Dawley rat S9 with metabolic activation measured after 48 hrs by Ames test (reference value: 35.7 +/- 0.6). The data set is classed as toxicity. The conditions noted are these: salmonella enterica subsp. enterica serovar typhimurium, s9, 48 h.
The nature of data set [10]: Mutagenecity against Salmonella typhimurium TA 100 assessed as number of colonies at 7.4 ug/plate in presence of Sprague-Dawley rat S9 with metabolic activation measured after 48 hrs by Ames test (reference value: 47.3 +/- 5.7). The data set is classed as toxicity, subcellular. The conditions noted are these: salmonella enterica subsp. enterica serovar typhimurium, s9, 48 h.

Data set [11] can be described thus: Mutagenecity against Salmonella typhimurium TA 102 assessed as number of colonies at 7.4 ug/plate in absence of Sprague-Dawley rat S9 with metabolic activation measured after 48 hrs by Ames test (reference value: 78.7 +/- 7.8). The data set is classed as toxicity. Particulars: salmonella enterica subsp. enterica serovar typhimurium, s9, 48 h.
A short description of data set [12]: Mutagenecity against Salmonella typhimurium TA 102 assessed as number of colonies at 22.2 ug/plate in absence of Sprague-Dawley rat S9 with metabolic activation measured after 48 hrs by Ames test (reference value: 78.7 +/- 7.8). The data set is classed as toxicity. Particulars: salmonella enterica subsp. enterica serovar typhimurium, s9, 48 h.
Data set [13] can be described thus: Mutagenecity against Salmonella typhimurium TA1535 assessed as number of colonies at 66.7 ug/plate in absence of Sprague-Dawley rat S9 measured after 48 hrs by Ames test (reference value: 13.3 +/- 2.5). The data set is classed as toxicity. Particulars: salmonella enterica subsp. enterica serovar typhimurium, s9, 48 h.
A short description of data set [14]: Mutagenecity against Salmonella typhimurium TA1535 assessed as number of colonies at 200 ug/plate in absence of Sprague-Dawley rat S9 measured after 48 hrs by Ames test (reference value: 13.3 +/- 2.5). Format: toxicity. Particulars: salmonella enterica subsp. enterica serovar typhimurium, s9, 48 h.
Data set [15] can be described thus: Mutagenecity against Salmonella typhimurium TA1535 assessed as number of colonies at 7.4 […] in presence of Sprague-Dawley rat S9 measured after 48 hrs by Ames test (reference value: 5 +/- 3.6). Format: toxicity, subcellular. The conditions noted are these: salmonella enterica subsp. enterica serovar typhimurium, s9, 48 h.
The nature of data set [16]: Mutagenecity against Salmonella typhimurium TA1535 assessed as number of colonies at 22.2 ug/plate in presence of Sprague-Dawley rat S9 measured after 48 hrs by Ames test (reference value: 5 +/- 3.6). Particulars: salmonella enterica subsp. enterica serovar typhimurium, s9, 48 h. Format: toxicity, subcellular.
Data set [17] is described as follows: Mutagenecity against Salmonella typhimurium TA1535 assessed as number of colonies at 200 ug/plate in presence of Sprague-Dawley rat S9 measured after 48 hrs by Ames test (reference value: 5 +/- 3.6). The conditions noted are these: salmonella enterica subsp. enterica serovar typhimurium, s9, 48 h. Format: toxicity, subcellular.
Data set [18] can be described thus: Genotoxicity in Salmonella typhimurium TA1535 harboring pSK1002 assessed as survival at 0.5 mg/ml in absence of Sprague-Dawley rat liver S9 fraction metabolic activation by SOS/umu assay relative to control. The data set is classed as toxicity. Particulars: salmonella enterica subsp. enterica serovar typhimurium, read-out: Survival. A digest of the protocol:
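Survival of S. typhimurium TA1535/pSK1002 exposed to a range of compound concentrations with or without S9 mix in 96-well format. Survival percentage measured as the cytotoxicity arm of the SOS/umu test. Concentrations with survival ≥80% are counted as non-cytotoxic.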

The nature of data set [19]: Toxicity in BALB/c mouse infected with Trypanosoma cruzi MHOM/Pe/2011/Arequipa;DTU 5 bloodstream trypomastigote assessed as change in serum urea level in acute phase at 20 mg/kg/day, po administered for 5 consecutive days starting from day 8 post infection and measured on day 100 post infection by biochemical analysis relative to control. The data set is classed as organism-based. Particulars: in vivo.

A short description of data set [20]: Toxicity in BALB/c mouse infected with Trypanosoma cruzi MHOM/Pe/2011/Arequipa;DTU 5 bloodstream trypomastigote assessed as change in serum urea level in chronic phase at 20 mg/kg/day, po administered for 5 consecutive days starting from day 70 post infection and measured at day 76 post infection relative to control. The data set is classed as organism-based. Particulars: in vivo.

Data set [21] is described as follows: Toxicity in BALB/c mouse infected with Trypanosoma cruzi MHOM/Pe/2011/Arequipa;DTU 5 bloodstream trypomastigote assessed as decrease in serum total bilirubin level in acute phase at 20 mg/kg/day, po administered for 5 consecutive days starting from day 8 post infection and measured at day 14 post infection by biochemical analysis relative to control. The data set is classed as organism-based. Set-up: scale not given: the % may be the effect or the level left. The conditions noted are these: in vivo.

Data set [22] in a line: Toxicity in BALB/c mouse infected with Trypanosoma cruzi MHOM/Pe/2011/Arequipa;DTU 5 bloodstream trypomastigote assessed as increase in serum aspartate aminotransferase level in acute phase at 20 mg/kg/day, po administered for 5 consecutive days starting from day 8 post infection and measured on day 100 post infection by biochemical analysis relative to control. The data set is classed as organism-based. Particulars: in vivo.

A short description of data set [23]: Toxicity in BALB/c mouse infected with Trypanosoma cruzi MHOM/Pe/2011/Arequipa;DTU 5 bloodstream trypomastigote assessed as change in serum alkaline phosphatase level in acute phase at 20 mg/kg/day, po administered for 5 consecutive days and measured on day 100 post infection by biochemical analysis relative to control. Format: organism-based. Particulars: in vivo.

A short description of data set [24]: Toxicity in BALB/c mouse infected with Trypanosoma cruzi MHOM/Pe/2011/Arequipa;DTU 5 bloodstream trypomastigote assessed as increase in serum aspartate aminotransferase level in chronic phase at 20 mg/kg/day, po administered for 5 consecutive days starting from day 70 post infection and measured at day 76 post infection relative to control. Format: organism-based. Particulars: in vivo.

Experimental findings from ChEMBL document CHEMBL4402517, “Rational modification of Mannich base-type derivatives as novel antichagasic compounds: Synthesis, in vitro and in vivo evaluation” (Bioorg Med Chem, 2019) are described below.

Consider `O=C(CCN1CCN(c2ccc(Cl)cc2)CC1)c1ccc(O)cc1`, for which the Activity result in [1] is “<= 10%”; in [2] it was “<= 20%”; in data set [3] it was greater than 10%; in [4], “<= 10%”; in data set [5], 31.3; in data set [6], 4.7. Further, the Activity in data set [7] turned out to be 4; in [8], 6.3; in data set [9] it was 38; in data set [10] it was 44.7; in data set [11], 72; in [12] it was 69.7. Further, the Activity is 3.7 in data set [13]; 4 in data set [14]; 5.5 in data set [15]; 3 in data set [16]; 7 in data set [17].
Regarding `O=C(CCN1CCN(c2ccc(C(F)(F)F)cc2)CC1)c1ccc(O)cc1`, the viability at 0.5 mg/ml in data set [18] was 155%. Also, the Activity in data set [19] and in [20] was greater than 10% throughout.
With `O=C(Cn1ccnc1[N+](=O)[O-])NCc1ccccc1` [BENZNIDAZOLE], the Activity entry in [21] is on record as “<= 10%”; in data set [22], “<= 10%”; in data set [23], greater than 10%; in data set [24], “<= 10%”.
